Test results: ChEMBL document CHEMBL2157880, “Synthesis, antimycobacterial and antibacterial activity of ciprofloxacin derivatives containing a N-substituted benzyl moiety” (2012)
Values after ≈ are worked out from the molar mass of the structure shown.

Assays:
Assay type in all cases: functional
[1] = tested on: Klebsiella pneumoniae; test: Antibacterial activity against Klebsiella pneumoniae 10-2 after 18 to 24 hrs by NCCLS method
Summary of the method: (§1)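 Standard NCCLS (M100-S11) MIC testing against Gram-positive and Gram-negative strains. Plates were incubated at 35 °C for 18–24 h. The MIC was read as the lowest concentration giving complete inhibition of visible bacterial growth.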

[2] = tested on: Escherichia coli; test: Antibacterial activity against Escherichia coli 10-3 after 18 to 24 hrs by NCCLS method; summary of the method: as §1
[3] = tested on: Escherichia coli; test: Antibacterial activity against Escherichia coli ATCC 25922 after 18 to 24 hrs by NCCLS method; summary of the method: as §1
[4] = tested on: Enterococcus faecalis; test: Antibacterial activity against Enterococcus faecalis 10-6 after 18 to 24 hrs by NCCLS method; summary of the method: as §1
[5] = tested on: Klebsiella pneumoniae; test: Antibacterial activity against Klebsiella pneumoniae 10-4 after 18 to 24 hrs by NCCLS method; summary of the method: as §1
[6] = tested on: Staphylococcus aureus; test: Antibacterial activity against methicillin-sensitive Staphylococcus aureus 10-14 after 18 to 24 hrs by NCCLS method; summary of the method: as §1
[7] = tested on: Staphylococcus epidermidis; test: Antibacterial activity against methicillin-resistant Staphylococcus epidermidis 10-10 after 18 to 24 hrs by NCCLS method
Summary of the method: (§2)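 Incubated at 35 °C for 18–24 h under NCCLS (M100-S11) standards. MIC was read as the lowest concentration giving complete inhibition of visible bacterial growth.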

[8] = tested on: Staphylococcus epidermidis; test: Antibacterial activity against methicillin-sensitive Staphylococcus epidermidis 10-11 after 18 to 24 hrs by NCCLS method; summary of the method: as §1
[9] = tested on: Pseudomonas aeruginosa; test: Antibacterial activity against Pseudomonas aeruginosa 10-5 after 18 to 24 hrs by NCCLS method; summary of the method: as §1
[10] = tested on: Staphylococcus aureus; test: Antibacterial activity against methicillin-resistant Staphylococcus aureus 10-15 after 18 to 24 hrs by NCCLS method; summary of the method: as §2
[11] = tested on: Enterococcus faecalis; test: Antibacterial activity against Enterococcus faecalis 10-5 after 18 to 24 hrs by NCCLS method; summary of the method: as §1
[12] = tested on: Staphylococcus epidermidis; test: Antibacterial activity against methicillin-resistant Staphylococcus epidermidis 10-13 after 18 to 24 hrs by NCCLS method; summary of the method: as §2
[13] = tested on: Streptococcus pneumoniae; test: Antibacterial activity against Streptococcus pneumoniae 10-1 after 18 to 24 hrs by NCCLS method; summary of the method: as §1
[14] = tested on: Staphylococcus aureus; test: Antibacterial activity against methicillin-resistant Staphylococcus aureus 10-11 after 18 to 24 hrs by NCCLS method; summary of the method: as §2
[15] = tested on: Escherichia coli; test: Antibacterial activity against Escherichia coli 10-2 after 18 to 24 hrs by NCCLS method; summary of the method: as §1
[16] = tested on: Pseudomonas aeruginosa; test: Antibacterial activity against Pseudomonas aeruginosa 10-12 after 18 to 24 hrs by NCCLS method; summary of the method: as §1
[17] = tested on: Streptococcus pneumoniae; test: Antibacterial activity against Streptococcus pneumoniae 10-6 after 18 to 24 hrs by NCCLS method; summary of the method: as §1
[18] = tested on: Escherichia coli; test: Antibacterial activity against extended spectrum beta-lactamases producing Escherichia coli 10-2 after 18 to 24 hrs by NCCLS method; summary of the method: as §1
[19] = tested on: Pseudomonas aeruginosa; test: Antibacterial activity against Pseudomonas aeruginosa 10-18 after 18 to 24 hrs by NCCLS method; summary of the method: as §1
[20] = tested on: Klebsiella pneumoniae; test: Antibacterial activity against Klebsiella pneumoniae 10-3 after 18 to 24 hrs by NCCLS method; summary of the method: as §1
[21] = tested on: Pseudomonas aeruginosa; test: Antibacterial activity against Pseudomonas aeruginosa 10-20 after 18 to 24 hrs by NCCLS method; summary of the method: as §1
[22] = tested on: Escherichia coli; test: Antibacterial activity against Escherichia coli 10-1 after 18 to 24 hrs by NCCLS method; summary of the method: as §1
[23] = tested on: Pseudomonas aeruginosa; test: Antibacterial activity against Pseudomonas aeruginosa 10-15 after 18 to 24 hrs by NCCLS method; summary of the method: as §1
[24] = tested on: Staphylococcus aureus; test: Antibacterial activity against Staphylococcus aureus ATCC 2592 after 18 to 24 hrs by NCCLS method; summary of the method: as §1
[25] = tested on: Staphylococcus aureus; test: Antibacterial activity against methicillin-resistant Staphylococcus aureus 10-13 after 18 to 24 hrs by NCCLS method; summary of the method: as §2
[26] = tested on: Mycobacterium tuberculosis; test: Antimycobacterial activity against Mycobacterium tuberculosis H37Rv ATCC 27294 by microplate alamar blue assay
Summary of the method: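 Microplate Alamar Blue fluorescence assay on strain H37Rv ATCC 27294. MIC was the lowest concentration cutting fluorescence by ≥90% against the mean of replicate bacterium-only controls.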

[27] = tested on: Staphylococcus aureus; test: Antibacterial activity against methicillin-sensitive Staphylococcus aureus 10-13 after 18 to 24 hrs by NCCLS method; summary of the method: as §1
[28] = tested on: Klebsiella pneumoniae; test: Antibacterial activity against extended spectrum beta-lactamases producing Klebsiella pneumoniae 10-1 after 18 to 24 hrs by NCCLS method; summary of the method: as §1
[29] = tested on: Enterococcus faecalis; test: Antibacterial activity against Enterococcus faecalis 10-7 after 18 to 24 hrs by NCCLS method; summary of the method: as §1
[30] = tested on: Enterococcus faecium; test: Antibacterial activity against Enterococcus faecium 10-9 after 18 to 24 hrs by NCCLS method; summary of the method: as §1
[31] = tested on: Klebsiella pneumoniae; test: Antibacterial activity against extended spectrum beta-lactamases producing Klebsiella pneumoniae 10-2 after 18 to 24 hrs by NCCLS method; summary of the method: as §1
[32] = tested on: Escherichia coli; test: Antibacterial activity against extended spectrum beta-lactamases producing Escherichia coli 10-4 after 18 to 24 hrs by NCCLS method; summary of the method: as §1
[33] = tested on: Escherichia coli; test: Antibacterial activity against extended spectrum beta-lactamases producing Escherichia coli 10-3 after 18 to 24 hrs by NCCLS method; summary of the method: as §1
[34] = tested on: Enterococcus faecium; test: Antibacterial activity against Enterococcus faecium 10-6 after 18 to 24 hrs by NCCLS method; summary of the method: as §1
[35] = tested on: Staphylococcus aureus; test: Antibacterial activity against methicillin-sensitive Staphylococcus aureus 10-11 after 18 to 24 hrs by NCCLS method; summary of the method: as §1
[36] = tested on: Staphylococcus epidermidis; test: Antibacterial activity against methicillin-sensitive Staphylococcus epidermidis 10-15 after 18 to 24 hrs by NCCLS method; summary of the method: as §2
[37] = tested on: Pseudomonas aeruginosa; test: Antibacterial activity against Pseudomonas aeruginosa 10-9 after 18 to 24 hrs by NCCLS method; summary of the method: as §1
[38] = tested on: Klebsiella pneumoniae; test: Antibacterial activity against extended spectrum beta-lactamases producing Klebsiella pneumoniae 10-3 after 18 to 24 hrs by NCCLS method; summary of the method: as §1

Compound	MIC [1] [µg/mL]	MIC [4] [µg/mL]	MIC [5] [µg/mL]	MIC [6] [µg/mL]	MIC [7] [µg/mL]	MIC [8] [µg/mL]	MIC [11] [µg/mL]	MIC [12] [µg/mL]	MIC [13] [µg/mL]	MIC [14] [µg/mL]	MIC [17] [µg/mL]	MIC [19] [µg/mL]	MIC [20] [µg/mL]	MIC [24] [µg/mL]	MIC [25] [µg/mL]	MIC [26] [µg/mL]	MIC [27] [µg/mL]	MIC [28] [µg/mL]	MIC [29] [µg/mL]	MIC [30] [µg/mL]	other results
COc1ccc(OC)c(CN2CCN(c3cc4c(cc3F)c(=O)c(C(=O)O)cn4C3CC3)CC2)c1	> 128	128 (≈ 266 µM)	> 128	1 (≈ 2.08 µM)	16 (≈ 33.2 µM)	1 (≈ 2.08 µM)	16 (≈ 33.2 µM)	16 (≈ 33.2 µM)	8 (≈ 16.6 µM)	32 (≈ 66.5 µM)	64 (≈ 133 µM)	16 (≈ 33.2 µM)	16 (≈ 33.2 µM)	0.5 (≈ 1.04 µM)	32 (≈ 66.5 µM)	> 32	0.5 (≈ 1.04 µM)	> 128	16 (≈ 33.2 µM)	16 (≈ 33.2 µM)	MIC [2]: 16 µg/mL (≈ 33.2 µM); MIC [3]: 1 µg/mL (≈ 2.08 µM); MIC [9]: 16 µg/mL (≈ 33.2 µM); MIC [10]: 16 µg/mL (≈ 33.2 µM); MIC [15]: 64 µg/mL (≈ 133 µM); MIC [16]: 8 µg/mL (≈ 16.6 µM); MIC [18]: > 128 µg/mL; MIC [21]: 32 µg/mL (≈ 66.5 µM); MIC [22]: > 128 µg/mL; MIC [23]: 16 µg/mL (≈ 33.2 µM); MIC [31]: > 128 µg/mL; MIC [32]: > 128 µg/mL; MIC [33]: > 128 µg/mL; MIC [34]: 16 µg/mL (≈ 33.2 µM); MIC [35]: 0.5 µg/mL (≈ 1.04 µM); MIC [36]: 16 µg/mL (≈ 33.2 µM); MIC [37]: 16 µg/mL (≈ 33.2 µM); MIC [38]: > 128 µg/mL
COc1cc(CN2CCN(c3cc4c(cc3F)c(=O)c(C(=O)O)cn4C3CC3)CC2)c([N+](=O)[O-])cc1OC	> 128	128 (≈ 243 µM)	> 128	1 (≈ 1.9 µM)	16 (≈ 30.4 µM)	2 (≈ 3.8 µM)	16 (≈ 30.4 µM)	16 (≈ 30.4 µM)	8 (≈ 15.2 µM)	64 (≈ 122 µM)	128 (≈ 243 µM)	8 (≈ 15.2 µM)	8 (≈ 15.2 µM)	1 (≈ 1.9 µM)	64 (≈ 122 µM)	> 32	2 (≈ 3.8 µM)	> 128	16 (≈ 30.4 µM)	64 (≈ 122 µM)	MIC [2]: 8 µg/mL (≈ 15.2 µM); MIC [3]: 2 µg/mL (≈ 3.8 µM); MIC [9]: 8 µg/mL (≈ 15.2 µM); MIC [10]: 16 µg/mL (≈ 30.4 µM); MIC [15]: 8 µg/mL (≈ 15.2 µM); MIC [16]: 16 µg/mL (≈ 30.4 µM); MIC [18]: > 128 µg/mL; MIC [21]: 4 µg/mL (≈ 7.6 µM); MIC [22]: > 128 µg/mL; MIC [23]: 8 µg/mL (≈ 15.2 µM); MIC [31]: > 128 µg/mL; MIC [32]: > 128 µg/mL; MIC [33]: > 128 µg/mL; MIC [34]: 8 µg/mL (≈ 15.2 µM); MIC [35]: 1 µg/mL (≈ 1.9 µM); MIC [36]: 16 µg/mL (≈ 30.4 µM); MIC [37]: 8 µg/mL (≈ 15.2 µM); MIC [38]: > 128 µg/mL
O=C(O)c1cn(C2CC2)c2cc(N3CCN(Cc4cc5c(cc4[N+](=O)[O-])OCO5)CC3)c(F)cc2c1=O	64 (≈ 125 µM)	64 (≈ 125 µM)	> 128	1 (≈ 1.96 µM)	16 (≈ 31.3 µM)	1 (≈ 1.96 µM)	32 (≈ 62.7 µM)	32 (≈ 62.7 µM)	2 (≈ 3.92 µM)	32 (≈ 62.7 µM)	16 (≈ 31.3 µM)	2 (≈ 3.92 µM)	2 (≈ 3.92 µM)	0.5 (≈ 0.979 µM)	32 (≈ 62.7 µM)	2 (≈ 3.92 µM)	1 (≈ 1.96 µM)	> 128	32 (≈ 62.7 µM)	16 (≈ 31.3 µM)	MIC [2]: 8 µg/mL (≈ 15.7 µM); MIC [3]: 0.125 µg/mL (≈ 0.245 µM); MIC [9]: 1 µg/mL (≈ 1.96 µM); MIC [10]: 32 µg/mL (≈ 62.7 µM); MIC [15]: 1 µg/mL (≈ 1.96 µM); MIC [16]: 1 µg/mL (≈ 1.96 µM); MIC [18]: > 128 µg/mL; MIC [21]: 4 µg/mL (≈ 7.84 µM); MIC [22]: 32 µg/mL (≈ 62.7 µM); MIC [23]: 0.5 µg/mL (≈ 0.979 µM); MIC [31]: > 128 µg/mL; MIC [32]: 8 µg/mL (≈ 15.7 µM); MIC [33]: > 128 µg/mL; MIC [34]: 2 µg/mL (≈ 3.92 µM); MIC [35]: 0.5 µg/mL (≈ 0.979 µM); MIC [36]: 16 µg/mL (≈ 31.3 µM); MIC [37]: 1 µg/mL (≈ 1.96 µM); MIC [38]: > 128 µg/mL
O=C(O)c1cn(C2CC2)c2cc(N3CCNCC3)c(F)cc2c1=O [CIPROFLOXACIN]	32 (≈ 96.6 µM)	64 (≈ 193 µM)	32 (≈ 96.6 µM)	0.5 (≈ 1.51 µM)	8 (≈ 24.1 µM)	0.5 (≈ 1.51 µM)	8 (≈ 24.1 µM)	16 (≈ 48.3 µM)	2 (≈ 6.04 µM)	32 (≈ 96.6 µM)	32 (≈ 96.6 µM)	1 (≈ 3.02 µM)	0.25 (≈ 0.754 µM)	0.25 (≈ 0.754 µM)	128 (≈ 386 µM)	0.5 (≈ 1.51 µM)	0.5 (≈ 1.51 µM)	32 (≈ 96.6 µM)	16 (≈ 48.3 µM)	16 (≈ 48.3 µM)	MIC [31]: 32 µg/mL (≈ 96.6 µM); MIC [34]: 1 µg/mL (≈ 3.02 µM); MIC [35]: 0.5 µg/mL (≈ 1.51 µM); MIC [36]: 8 µg/mL (≈ 24.1 µM); MIC [38]: 32 µg/mL (≈ 96.6 µM)
